# The source made the active and inactive calls. No cut-off for these calls is given here.
# What was measured:
# A549 [1] = assay: Antiproliferative activity against human A549 cells assessed as cell growth inhibition measured after 48 hrs by MTT assay; format: functional, cell-based; conditions: A549, 48 h
# Method in brief: (§1)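 Cancer cell lines exposed to compounds for 48 h; viability read by MTT assay. IC50 reported as mean ± SD from at least three independent experiments.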
# HeLa = assay: Antiproliferative activity against human HeLa cells assessed as cell growth inhibition measured after 48 hrs by MTT assay; format: functional, cell-based; method in brief: as §1
# HepG2 = assay: Antiproliferative activity against human HepG2 cells assessed as cell growth inhibition measured after 48 hrs by MTT assay; format: functional, cell-based; conditions: HepG2, 48 h; method in brief: as §1
# MDA-MB-231 = assay: Antiproliferative activity against human MDA-MB-231 cells assessed as cell growth inhibition measured after 48 hrs by MTT assay; format: functional, cell-based; conditions: MDA-MB-231, 48 h; method in brief: as §1
# Tubulin (Sus scrofa) = Tubulin (Sus scrofa) (UniProt P02554+P02550); assay: (§2) Inhibition of porcine brain tubulin polymerization assessed as decrease in fluorescence intensity measured every 60 sec for 90 mins in presence of GTP by DAPI staining based fluorescence assay
# Method in brief: (§3)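 Purified unpolymerised tubulin in reaction buffer incubated at 37 °C without or with compound at 0.75-7.5 µM. Polymerisation was followed as a rise in fluorescence intensity, and IC50 was derived. Performed three times.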
# Tubulin = Tubulin (Sus scrofa, UniProt P02554+P02550); assay: as §2; method in brief: as §3
# A549 [2] = assay: Disruption of microtubule organization in human A549 cells assessed as microtubule spindle shrunk at 1 to 10 nM measured after 24 hrs by immunofluorescence laser confocal microscopy analysis; format: functional, cell-based
# Method in brief: (§4)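 A549 cells plated in confocal dishes and exposed to DMSO or compound at 1, 5 or 10 nM for 24 h. Cells were fixed, immunostained for microtubules and imaged by laser confocal microscopy. Performed three times.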
# A549 [3] = assay: Cell cycle arrest in human A549 cells assessed as increase in cell accumulation at G2/M phase at 1 to 10 nM by RNase/propidium iodide staining based flow cytometry analysis; format: functional; conditions: TDE = time-dependent effect
# A549 [4] = assay: Cell cycle arrest in human A549 cells assessed as increase in cell accumulation at G2/M phase measured after 24 to 48 hrs by RNase/propidium iodide staining based flow cytometry analysis; format: functional
# A549 [5] = assay: Induction of apoptosis in human A549 cells assessed as live cells at 1 nM after 24 hrs by annexin V-FITC/propidium iodide staining based flow cytometry (reference value: 99.75 %); format: functional
# Method in brief: (§5)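 A549 cells treated at 1, 5 or 10 nM for 24 or 48 h, then analysed by flow cytometry. Quadrants: upper left necrotic, upper right late apoptotic, bottom left live, bottom right early apoptotic. Three experiments; representative results shown.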
# A549 [6] = assay: Induction of apoptosis in human A549 cells assessed as early apoptotic cells at 1 nM after 24 hrs by annexin V-FITC/propidium iodide staining based flow cytometry (reference value: 0.19 %); format: functional; method in brief: as §5
# A549 [7] = assay: Induction of apoptosis in human A549 cells assessed as late apoptotic cells at 1 nM after 24 hrs by annexin V-FITC/propidium iodide staining based flow cytometry (reference value: 0.02 %); format: functional; method in brief: as §5
# A549 [8] = assay: Induction of apoptosis in human A549 cells assessed as necrotic cells at 1 nM after 24 hrs by annexin V-FITC/propidium iodide staining based flow cytometry (reference value: 0.03 %); format: functional; method in brief: as §5
# A549 [9] = assay: Induction of apoptosis in human A549 cells assessed as live cells at 5 nM after 24 hrs by annexin V-FITC/propidium iodide staining based flow cytometry (reference value: 99.75 %); format: functional; method in brief: as §5
# A549 [10] = assay: Induction of apoptosis in human A549 cells assessed as early apoptotic cells at 5 nM after 24 hrs by annexin V-FITC/propidium iodide staining based flow cytometry (reference value: 0.19 %); format: functional; method in brief: as §5
# A549 [11] = assay: Induction of apoptosis in human A549 cells assessed as late apoptotic cells at 5 nM after 24 hrs by annexin V-FITC/propidium iodide staining based flow cytometry (reference value: 0.02 %); format: functional; method in brief: as §5
# A549 [12] = assay: Induction of apoptosis in human A549 cells assessed as necrotic cells at 5 nM after 24 hrs by annexin V-FITC/propidium iodide staining based flow cytometry (reference value: 0.03 %); format: functional; method in brief: as §5
# A549 [13] = assay: Induction of apoptosis in human A549 cells assessed as live cells at 10 nM after 24 hrs by annexin V-FITC/propidium iodide staining based flow cytometry (reference value: 99.75 %); format: functional; method in brief: as §5
# A549 [14] = assay: Induction of apoptosis in human A549 cells assessed as late apoptotic cells at 10 nM after 24 hrs by annexin V-FITC/propidium iodide staining based flow cytometry (reference value: 0.02 %); format: functional; method in brief: as §5
# A549 [15] = assay: Induction of apoptosis in human A549 cells assessed as live cells at 1 nM after 48 hrs by annexin V-FITC/propidium iodide staining based flow cytometry (reference value: 99.75 %); format: functional; method in brief: as §5
# A549 [16] = assay: Induction of apoptosis in human A549 cells assessed as late apoptotic cells at 1 nM after 48 hrs by annexin V-FITC/propidium iodide staining based flow cytometry (reference value: 0.02 %); format: functional; method in brief: as §5
# A549 [17] = assay: Induction of apoptosis in human A549 cells assessed as live cells at 5 nM after 48 hrs by annexin V-FITC/propidium iodide staining based flow cytometry (reference value: 99.75 %); format: functional; method in brief: as §5
# A549 [18] = assay: Induction of apoptosis in human A549 cells assessed as early apoptotic cells at 5 nM after 48 hrs by annexin V-FITC/propidium iodide staining based flow cytometry (reference value: 0.19 %); format: functional; method in brief: as §5
# A549 [19] = assay: Induction of apoptosis in human A549 cells assessed as late apoptotic cells at 5 nM after 48 hrs by annexin V-FITC/propidium iodide staining based flow cytometry (reference value: 0.02 %); format: functional; method in brief: as §5
# A549 [20] = assay: Induction of apoptosis in human A549 cells assessed as early apoptotic cells at 10 nM after 48 hrs by annexin V-FITC/propidium iodide staining based flow cytometry (reference value: 0.19 %); format: functional; method in brief: as §5
# [21] = Metabolic stability in Sprague-Dawley rat liver microsomes assessed as parent compound remaining after 30 mins in presence of NADPH by HPLC-UV-MS analysis; format: ADME, Microsome; conditions: read-out: Stability
# Method in brief: (§6)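 Compound incubated with rat liver microsomes in buffer containing an NADPH regenerating system. Percentage of parent remaining was determined at time points up to 180 min, and half-life was derived.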
# [22] = Metabolic stability in Sprague-Dawley rat liver microsomes assessed as parent compound remaining after 60 mins in presence of NADPH by HPLC-UV-MS analysis; format: ADME, Microsome; conditions: read-out: Stability; method in brief: as §6
# [23] = Metabolic stability in Sprague-Dawley rat liver microsomes assessed as parent compound remaining after 120 mins in presence of NADPH by HPLC-UV-MS analysis; format: ADME, Microsome; conditions: read-out: Stability; method in brief: as §6
# [24] = Metabolic stability in Sprague-Dawley rat liver microsomes assessed as parent compound remaining after 150 mins in presence of NADPH by HPLC-UV-MS analysis; format: ADME, Microsome; conditions: Sprague-Dawley, liver microsomes, read-out: Stability; method in brief: as §6
# [25] = Half-life in Sprague-Dawley rat liver microsomes in presence of NADPH by HPLC-UV-MS analysis; format: ADME, Microsome; method in brief: as §6
# A549 [26] = assay: Disruption of microtubule organization in human A549 cells assessed as appearance of dotted disorder formations at 10 nM measured after 24 hrs by immunofluorescence laser confocal microscopy analysis; format: functional, cell-based; method in brief: as §4
# in vitro = conditions: Sprague-Dawley, rat, liver microsomes
# Tubulin (Sus scrofa), sequence (P02550 whole entry, looked up): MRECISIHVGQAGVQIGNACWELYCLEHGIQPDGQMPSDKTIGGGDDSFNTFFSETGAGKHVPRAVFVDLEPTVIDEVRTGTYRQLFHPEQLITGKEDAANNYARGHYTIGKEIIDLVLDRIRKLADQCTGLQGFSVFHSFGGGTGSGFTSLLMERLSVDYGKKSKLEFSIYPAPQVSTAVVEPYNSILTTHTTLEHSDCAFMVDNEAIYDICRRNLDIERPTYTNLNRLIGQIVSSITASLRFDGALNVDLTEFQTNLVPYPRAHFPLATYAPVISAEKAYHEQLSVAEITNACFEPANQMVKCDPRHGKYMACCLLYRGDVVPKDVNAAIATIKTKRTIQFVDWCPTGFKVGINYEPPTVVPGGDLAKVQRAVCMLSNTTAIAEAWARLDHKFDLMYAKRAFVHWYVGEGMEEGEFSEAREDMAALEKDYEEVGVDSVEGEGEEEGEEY
# Tubulin (Sus scrofa), sequence (P02554 whole entry, looked up): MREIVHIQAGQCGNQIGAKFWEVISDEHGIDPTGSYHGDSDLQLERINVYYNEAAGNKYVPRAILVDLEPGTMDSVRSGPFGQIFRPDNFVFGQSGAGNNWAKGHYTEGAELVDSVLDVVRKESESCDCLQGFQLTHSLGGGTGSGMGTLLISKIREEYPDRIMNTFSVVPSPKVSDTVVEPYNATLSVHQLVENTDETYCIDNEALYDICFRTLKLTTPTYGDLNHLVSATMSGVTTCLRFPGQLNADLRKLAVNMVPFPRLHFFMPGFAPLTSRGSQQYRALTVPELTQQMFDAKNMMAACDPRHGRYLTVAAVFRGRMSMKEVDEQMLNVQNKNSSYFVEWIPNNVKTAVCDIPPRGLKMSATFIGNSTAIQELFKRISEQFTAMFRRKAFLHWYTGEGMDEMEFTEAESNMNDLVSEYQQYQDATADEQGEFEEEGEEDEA
structure (smiles),measurement,setting,value
COc1ccc2c(c1O)NC(=O)CN=C2c1cc(OC)c(OC)c([Se]C)c1,IC50,A549 [1],0.00582 µM
same,IC50,HeLa,0.0083 µM
same,IC50,HepG2,0.0126 µM
same,IC50,MDA-MB-231,0.0155 µM
same,inhibition,Tubulin (Sus scrofa),Dose-dependent effect
same,IC50,Tubulin,1.65 µM
same,Activity,A549 [2],Active
same,Activity,A549 [3],Tde
same,Activity,A549 [4],Dose-dependent effect
same,Activity,A549 [5],94.08%
same,Activity,A549 [6],5.71%
same,Activity,A549 [7],0.17%
same,Activity,A549 [8],0.04%
same,Activity,A549 [9],86.5%
same,Activity,A549 [10],13.15%
same,Activity,A549 [11],0.32%
same,Activity,A549 [12],0.03%
same,Activity,A549 [13],76.72%
same,Activity,A549 [14],0.13%
same,Activity,A549 [15],82.83%
same,Activity,A549 [16],3.25%
same,Activity,A549 [17],57.32%
same,Activity,A549 [18],28.68%
same,Activity,A549 [19],11.71%
same,Activity,A549 [20],65.4%
same,remaining at 0.5 h,[21],95.6%
same,remaining at 1 h,[22],86.3%
same,remaining at 2 h,[23],66.1%
same,remaining at 2.5 h,[24],57.4%
same,half-life,[25],2.69 h
same,Activity,A549 [26],Active
same,remaining at 3 h,in vitro,50.4%

# Source: ChEMBL document CHEMBL4359917, “Design, synthesis, and biological evaluation of novel benzodiazepine derivatives as anticancer agents through inhibition of tubulin polymerization in vitro and in vivo” (Eur J Med Chem, 2019)
